In the library only some 1.6% were active in any assay of this set; here they are far more common.
Scp1 inh: Scp-1 (human) phosphatase inhibition | Recombinant Scp1, phosphopeptide, malachite green phosphate absorbance | inhibition, % at 20 µM | 340,000 tested, 0.88% active;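 active = inhibition above about 50% at 20 µM, limit read from the data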
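Incubation: 45 min enzyme reaction at room temperature / System: truncated SCP-1 phosphatase (76-261aa) / Reagent: Phospho 17-mer peptide substrate / Buffer or medium: Acidic Tris acetate buffer with magnesium and detergent / Signal: absorbance at 630 nm / Doses: one concentration, 20 µM, with 1.0% DMSO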
STEP inh: blocks human striatal-enriched tyrosine phosphatase; P54829; recombinant STEP, OMFP fluorogenic substrate, fluorescence; inhibition, % at 20 µM; 360,000 tested, 0.25% active;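 active = inhibition at 20 µM, scaled per plate between control wells, above about 37%, limit read from the data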
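Material: STEP (striatal-enriched tyrosine phosphatase) enzyme, cell-free; Compound dosing: 20 µM single dose in 1% DMSO; Technique: fluorescence read at 480 nm ex / 540 nm em; Times: reaction 20 min, ambient temperature; Medium: 50 mM Bis-Tris pH 6.0 with 2.5 mM DTT and 0.005% Tween 20; Also added: OMFP at 25 µM.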
DNMT1 block: DNMT1 (human) enzyme inhibition; DNMT1 molecular beacon, Hinp1I cleavage, fluorescence; inhibition (reported as % activation of signal), % at 10 µM; 360,000 tested, 0.83% active; AID 588458; in the data active = inhibition above about 50%
Target sequence (P26358 504-1616 limits assumed): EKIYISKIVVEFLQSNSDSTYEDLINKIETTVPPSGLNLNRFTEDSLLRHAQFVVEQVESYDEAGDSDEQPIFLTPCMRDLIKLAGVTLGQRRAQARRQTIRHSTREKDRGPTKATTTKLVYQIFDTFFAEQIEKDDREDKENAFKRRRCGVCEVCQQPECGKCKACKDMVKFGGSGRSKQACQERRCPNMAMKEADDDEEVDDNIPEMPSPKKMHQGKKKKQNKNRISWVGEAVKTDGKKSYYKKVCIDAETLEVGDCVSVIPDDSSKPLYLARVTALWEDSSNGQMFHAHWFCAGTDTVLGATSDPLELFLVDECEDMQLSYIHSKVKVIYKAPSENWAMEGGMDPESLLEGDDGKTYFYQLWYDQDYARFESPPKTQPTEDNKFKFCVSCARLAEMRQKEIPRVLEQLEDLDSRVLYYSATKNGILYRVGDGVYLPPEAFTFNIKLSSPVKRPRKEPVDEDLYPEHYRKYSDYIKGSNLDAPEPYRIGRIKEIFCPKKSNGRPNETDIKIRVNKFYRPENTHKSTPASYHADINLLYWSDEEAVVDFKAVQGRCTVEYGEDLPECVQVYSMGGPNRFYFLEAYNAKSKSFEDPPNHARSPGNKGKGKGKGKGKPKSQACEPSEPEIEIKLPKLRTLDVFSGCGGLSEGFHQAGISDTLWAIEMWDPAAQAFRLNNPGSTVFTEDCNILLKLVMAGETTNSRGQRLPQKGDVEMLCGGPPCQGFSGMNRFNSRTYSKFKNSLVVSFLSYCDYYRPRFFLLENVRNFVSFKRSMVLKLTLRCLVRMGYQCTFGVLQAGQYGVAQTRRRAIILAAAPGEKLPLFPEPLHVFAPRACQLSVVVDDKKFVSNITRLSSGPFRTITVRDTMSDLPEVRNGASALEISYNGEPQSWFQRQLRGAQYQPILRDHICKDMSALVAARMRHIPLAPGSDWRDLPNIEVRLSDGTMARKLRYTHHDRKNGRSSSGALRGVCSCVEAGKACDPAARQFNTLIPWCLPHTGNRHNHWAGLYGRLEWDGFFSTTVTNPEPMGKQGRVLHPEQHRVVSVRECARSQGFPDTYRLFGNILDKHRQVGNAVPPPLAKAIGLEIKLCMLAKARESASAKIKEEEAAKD
LMPTP inh: blocks human LMPTP phosphatase | AID 651560 | P24666 | 360,000 tested, 0.22% active | recombinant LMPTP-A, OMFP fluorogenic substrate, fluorescence intensity | inhibition, % at 20 µM;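 active = compounds that cut the enzyme signal by at least half of the control window in the single-dose screen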
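test system = LMPTP-A | amount = 0.625 nM LMPTP-A final | reagent = fluorogenic phosphatase substrate OMFP at 400 µM final | incubation = 50 min at room temperature | benchmarks = no-enzyme low control, uninhibited high control | medium = Bis-Tris pH 6.0, DTT, detergent | signal = fluorescence intensity of OMFP turnover product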
SUMO1 PPI mod: alters human SUMO1 binding to SIM partners; 360,000 tested, 0.33% active; SUMO1 binding to a labelled peptide, TR-FRET, 1 h; AID 602429; inhibition, % at 20 µM; P63165; in the data active = inhibition above about 37%
CFTR F508del cor: CFTR F508del correction in bronchial cells. CFBE cells, YFP halide quenching; stimulated with forskolin plus potentiator P3; % fluorescence drop versus neutral controls. activity (quench increase), % at 7.58 µM. AID 720511. 350,000 tested, 0.36% active;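 active = mean added fluorescence quench of at least 8% versus neutral control, with both replicates also reaching 8%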;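 also: cells transiently co-express mutant CFTR-F508del with the halide-sensitive YFP; corrector assay measuring rescue of mutant channel to the surface after 24 h compound exposure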
Scp1 confirm: Scp-1 (human) inhibition, single-dose confirmed. shares compounds with Scp1 inh. recombinant SCP-1 catalytic domain, phosphate release, malachite green absorbance. inhibition, % at 20 µM. 2,500 tested, 61% active. AID 540281
Scp-1 MG ctr: interferes with malachite green readout, flagging false Scp-1 hits | apparent inhibition (interference), % at 20 µM | shares compounds with Scp1 inh | AID 540313 | 2,500 tested, under 10 active | Colorimetric interference counterscreen, malachite green absorbance 630 nm;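 also: compounds added after enzyme reaction finished so only phosphate colour detection is probed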
Scp1 DSF: validation of human Scp-1 inhibitors by thermal shift binding | shares compounds with Scp1 inh | AID 540329 | thermal shift relative to vanadate control, % at 40 µM | 1,500 tested, 25% active | Recombinant SCP1, Sypro Orange thermal shift Tm;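 active = substances whose mean melting-temperature shift, as a percentage of the reference inhibitor's shift, reaches about 5.3%, limit read from the data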
A number is an active result; . = inactive; / = no result given.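 The calls were made as follows, unless noted: active = inhibition of at least 30% at 20 µM; inactive = the rest.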

SMILES	Scp1 inh	STEP inh	DNMT1 block	LMPTP inh	SUMO1 PPI mod	CFTR F508del cor	Scp1 confirm	Scp-1 MG ctr	others
CCOC(=O)c1ccc(N2C(=O)c3n[nH]c(C)c3C2c2cccnc2)cc1 (stereo not drawn)	.	.	.	.	.	/	/	/
O=C(NCc1ccco1)C1Cc2ccccc2CN1C(=O)c1ccco1 (stereo not drawn)	.	.	.	.	.	.	/	/
COCCN(C(=O)COC(=O)Cc1coc2cc3c(cc12)CCC3)c1c(N)n(Cc2ccccc2)c(=O)[nH]c1=O	67	.	.	.	.	.	55	.	Scp1 DSF=.
CN1CCCC1CCNc1ccc2c(=O)c3ccccc3oc2c1 (stereo not drawn)	.	.	.	.	.	.	/	/
COc1ccc(C(=O)c2no[n+]([O-])c2C(=O)c2ccc(OC)cc2)cc1	.	.	.	.	.	/	/	/
Cc1c(C(=O)Nc2ccc(F)cc2)cn2c(nc3ccccc32)c1C#N	.	.	.	.	.	.	/	/
CC(C)C(c1nnnn1CCc1ccccc1)N1CCSCC1 (stereo not drawn)	.	.	.	.	.	.	/	/
C[C@@H]1CCCCO[C@@H](CN(C)Cc2ccc(C(=O)O)cc2)[C@@H](C)CN([C@H](C)CO)C(=O)c2cc(NC(=O)c3ccncc3)ccc2O1	/	/	/	/	/	.	/	/
C[C@@H]1CN([C@H](C)CO)C(=O)Cc2cc(NC(=O)CCC(F)(F)F)ccc2O[C@@H]1CN(C)Cc1ccc(Oc2ccccc2)cc1	/	/	/	/	/	.	/	/
CN(C(=O)c1cc2c(=O)n3ccccc3nc2n1C)C1CCCCC1	80	.	.	.	.	.	.	.
Cc1cc(/C=N/Nc2ccc([N+](=O)[O-])cn2)c(C)n1-c1ccccc1	.	.	.	.	.	/	/	/
CC(OC(=O)c1ccc(NC(=O)CC#N)cc1)C(=O)Nc1ccc(Oc2ccccc2)cc1 (stereo not drawn)	/	.	.	.	54	.	/	/
O=C(O)c1ccc2c(=O)n3c(nc2c1)/C(=C/c1cccc(O)c1)CC3	.	.	.	.	.	.	/	/
COc1ccc(CCn2c(NCc3ccco3)nc3c2c(=O)[nH]c(=O)n3C)cc1	.	.	.	.	.	/	/	/
C[C@@H]1CN([C@@H](C)CO)C(=O)c2cccc(NS(=O)(=O)c3ccc(F)cc3)c2O[C@H]1CN(C)S(=O)(=O)c1ccccc1	/	/	/	/	/	.	/	/
CC(C)NC(=O)N(C)C[C@H]1Oc2ccc(NS(=O)(=O)c3cn(C)cn3)cc2C(=O)N([C@H](C)CO)C[C@@H]1C	82	.	.	.	.	.	.	.
CC(NC(=O)COc1cc(=O)n(C)c2ccccc12)c1ccc2c(c1)OCCO2 (stereo not drawn)	.	.	.	.	.	/	.	.
CCc1nnc(NC(=O)CC(C)c2ccccc2)s1 (stereo not drawn)	58.3	.	.	.	.	.	.	.
CCOc1ccc(-c2nnc(-c3snc(-c4ccc(F)cc4)c3N=CN(C)C)o2)cc1	.	.	.	.	47	/	/	/
O=C(Nc1ccc2c(c1)[C@@H]1C[C@@H](CC(=O)N3CCc4ccccc4C3)O[C@H](CO)[C@@H]1O2)NC1CCCC1	/	/	/	/	/	.	/	/
COc1ccccc1C(C)NC(=O)c1cc(=O)[nH]c2ccccc12 (stereo not drawn)	74	.	.	.	.	.	.	.
COc1ccc(Nc2nc(OC)nc(OC)n2)cc1	.	.	.	.	.	.	/	/
O=C(C[C@@H]1C[C@H]2c3cc(NC(=O)CC4CC4)ccc3O[C@H]2[C@@H](CO)O1)NCc1cccc(F)c1	/	/	/	/	/	.	/	/
COc1ccccc1CNS(=O)(=O)c1ccc2[nH]cc(C(=O)O)c(=O)c2c1	55	.	86	.	.	/	47	.	Scp1 DSF=.
CCC(C)c1ccccc1NC(=O)c1cccc(-n2cnnn2)c1 (stereo not drawn)	73	.	.	.	.	.	.	.
O=C(N/N=C/c1cc2c(cc1Br)OCO2)c1cc2ccccc2o1	57.8	.	.	.	.	.	.	.

Assay outcomes deposited in PubChem by several laboratories.
